Experimental data taken from ChEMBL document CHEMBL3588831, “Synthesis and in Vivo Evaluation of [123I]Melanin-Targeted Agents” (J Med Chem, 2015).

Test system: Mus musculus
Test: Biodistribution in eyes of C57BL/6J mouse bearing mouse B16F0 cells at 0.37 to 1.85 MBq, iv after 1 hr by gamma counting method
Format: ADME, organism-based, Eye
Conditions: in vivo; call rule not given here
Method in brief: (§1)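 Female C57BL/6J mice (5−6 weeks), s.c. inoculated on left flank with 3 × 10^5 B16F0 cells in Ca2+/Mg2+-free PBS, used 11 days later (tumors 2−12 mm). Radiotracer given via tail vein in 100 μL (~0.37 MBq for 1−24 h, 1.85 MBq for 48 h). Organs dissected, weighed, γ-counted, decay corrected. Expressed as % ID/g against injected-dose dilutions. Mean ± SEM, n = 5.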

Drug uptake [% ID/g]	Structure (SMILES)
40.3	O=C(c1ccc2c(n1)NCCC2)N1CCN(Cc2ccc([123I])cc2)CC1

Test system: Mus musculus
Test: Biodistribution in tumor of C57BL/6J mouse bearing mouse B16F0 cells at 0.37 to 1.85 MBq, iv after 16 hrs by gamma counting method
Format: ADME, organism-based
Conditions: in vivo
Method in brief: as §1

Drug uptake [% ID/g]	Structure (SMILES)
20.4	O=C(c1ccc2c(n1)NCCC2)N1CCN(Cc2ccc([123I])cc2)CC1

Test system: Liver
Test: Biodistribution in liver of C57BL/6J mouse bearing mouse B16F0 cells at 0.37 to 1.85 MBq, iv after 24 hrs by gamma counting method
Format: ADME, organism-based
Conditions: in vivo
Method in brief: as §1

Drug uptake [% ID/g]	Structure (SMILES)
0.8	O=C(c1ccc2c(n1)NCCC2)N1CCN(Cc2ccc([123I])cc2)CC1

Test system: Spleen
Test: Biodistribution in spleen of C57BL/6J mouse bearing mouse B16F0 cells at 0.37 to 1.85 MBq, iv after 16 hrs by gamma counting method
Format: ADME, organism-based
Conditions: in vivo
Method in brief: as §1

Drug uptake [% ID/g]	Structure (SMILES)
0.3	O=C(c1ccc2c(n1)NCCC2)N1CCN(Cc2ccc([123I])cc2)CC1

Test system: Mus musculus
Test: Biodistribution in eyes of C57BL/6J mouse bearing mouse B16F0 cells at 0.37 to 1.85 MBq, iv after 24 hrs by gamma counting method
Format: ADME, organism-based, Eye
Conditions: in vivo
Method in brief: as §1

Drug uptake [% ID/g]	Structure (SMILES)
30.8	O=C(c1ccc2c(n1)NCCC2)N1CCN(Cc2ccc([123I])cc2)CC1

Test system: Liver
Test: Biodistribution in liver of C57BL/6J mouse bearing mouse B16F0 cells at 0.37 to 1.85 MBq, iv after 6 hrs by gamma counting method
Format: ADME, organism-based
Conditions: in vivo
Method in brief: as §1

Drug uptake [% ID/g]	Structure (SMILES)
6.3	O=C(c1ccc2c(n1)NCCC2)N1CCN(Cc2ccc([123I])cc2)CC1

Test system: Kidney
Test: Biodistribution in kidney of C57BL/6J mouse bearing mouse B16F0 cells at 0.37 to 1.85 MBq, iv after 6 hrs by gamma counting method
Format: ADME, organism-based
Conditions: in vivo
Method in brief: as §1

Drug uptake [% ID/g]	Structure (SMILES)
10	O=C(c1ccc2c(n1)NCCC2)N1CCN(Cc2ccc([123I])cc2)CC1

Test system: Mus musculus
Test: Biodistribution in large gastrointestinal tract of C57BL/6J mouse bearing mouse B16F0 cells at 0.37 to 1.85 MBq, iv after 3 hrs by gamma counting method
Format: ADME, organism-based, Large intestine
Conditions: in vivo
Method in brief: as §1

Drug uptake [% ID/g]	Structure (SMILES)
59.6	O=C(c1ccc2c(n1)NCCC2)N1CCN(Cc2ccc([123I])cc2)CC1

Test system: Liver
Test: Biodistribution in liver of C57BL/6J mouse bearing mouse B16F0 cells at 0.37 to 1.85 MBq, iv after 48 hrs by gamma counting method
Format: ADME, organism-based
Conditions: in vivo
Method in brief: as §1

Drug uptake [% ID/g]	Structure (SMILES)
0.2	O=C(c1ccc2c(n1)NCCC2)N1CCN(Cc2ccc([123I])cc2)CC1

Test system: not listed separately
Test: Ratio of AUC in tumor to thyroid gland of C57BL/6J mouse bearing mouse B16F0 cells at 0.37 to 1.85 MBq, iv by gamma counting method
Format: ADME, organism-based
Conditions: in vivo
Method in brief: (§2)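 Biodistribution in B16F0-bearing C57BL/6J mice given i.v. tail-vein tracer (~0.37 MBq for 1–24 h, 1.85 MBq for 48 h). Sacrifice at 1, 3, 6, 16, 24 and 48 h, then organs dissected, weighed and γ-counted as decay-corrected % ID/g. Tumor AUC divided by each organ AUC; mean of ratios ± SEM, n = 5.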

Ratio	Structure (SMILES)
7.2	O=C(c1ccc2c(n1)NCCC2)N1CCN(Cc2ccc([123I])cc2)CC1

Test system: Mus musculus
Test: Biodistribution in tumor of C57BL/6J mouse bearing mouse B16F0 cells at 0.37 to 1.85 MBq, iv after 3 hrs by gamma counting method
Format: ADME, organism-based
Conditions: in vivo
Method in brief: as §1

Drug uptake [% ID/g]	Structure (SMILES)
32.1	O=C(c1ccc2c(n1)NCCC2)N1CCN(Cc2ccc([123I])cc2)CC1

Test system: Brain
Test: Drug distribution in brain of C57BL/6J mouse bearing mouse B16F0 cells at 18 to 20 MBq, iv measured over 72 hrs by SPECT imaging study
Format: ADME, organism-based
Conditions: in vivo
Method in brief: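 Female C57BL/6J mice bearing s.c. B16F0 tumors (11 days growth) received 18−20 MBq in 100 μL via lateral tail vein (n = 3). Isoflurane anesthesia (5% induction, 2−2.5% maintenance) on a 37 °C heating pad. Planar γ-camera imaging at 10−60 min (5 min frames), 3 and 6 h, 24, 48 and 72 h. Radioactivity localization assessed visually.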

Drug uptake	Structure (SMILES)
Not Active	O=C(c1ccc2c(n1)NCCC2)N1CCN(Cc2ccc([123I])cc2)CC1

Test system: Mus musculus
Test: Biodistribution in small gastrointestinal tract of C57BL/6J mouse bearing mouse B16F0 cells at 0.37 to 1.85 MBq, iv after 1 hr by gamma counting method
Format: ADME, organism-based, Small intestine
Conditions: in vivo
Method in brief: as §1

Drug uptake [% ID/g]	Structure (SMILES)
45.6	O=C(c1ccc2c(n1)NCCC2)N1CCN(Cc2ccc([123I])cc2)CC1

Test system: Mus musculus
Test: Biodistribution in tumor of C57BL/6J mouse bearing mouse B16F0 cells at 0.37 to 1.85 MBq, iv after 48 hrs by gamma counting method
Format: ADME, organism-based
Conditions: in vivo
Method in brief: as §1

Drug uptake [% ID/g]	Structure (SMILES)
5.6	O=C(c1ccc2c(n1)NCCC2)N1CCN(Cc2ccc([123I])cc2)CC1

Test system: Mus musculus
Test: Biodistribution in small gastrointestinal tract of C57BL/6J mouse bearing mouse B16F0 cells at 0.37 to 1.85 MBq, iv after 3 hrs by gamma counting method
Format: ADME, organism-based, Small intestine
Conditions: in vivo
Method in brief: as §1

Drug uptake [% ID/g]	Structure (SMILES)
63.8	O=C(c1ccc2c(n1)NCCC2)N1CCN(Cc2ccc([123I])cc2)CC1

Test system: Mus musculus
Test: Biodistribution in eyes of C57BL/6J mouse bearing mouse B16F0 cells at 0.37 to 1.85 MBq, iv after 16 hrs by gamma counting method
Format: ADME, organism-based, Eye
Conditions: in vivo
Method in brief: as §1

Drug uptake [% ID/g]	Structure (SMILES)
28.6	O=C(c1ccc2c(n1)NCCC2)N1CCN(Cc2ccc([123I])cc2)CC1

Test system: Mus musculus
Test: Biodistribution in thyroid gland of C57BL/6J mouse bearing mouse B16F0 cells at 0.37 to 1.85 MBq, iv after 1 hr by gamma counting method
Format: ADME, organism-based
Conditions: in vivo
Method in brief: as §1

Drug uptake [% ID/g]	Structure (SMILES)
5.1	O=C(c1ccc2c(n1)NCCC2)N1CCN(Cc2ccc([123I])cc2)CC1

Test system: Spleen
Test: Biodistribution in spleen of C57BL/6J mouse bearing mouse B16F0 cells at 0.37 to 1.85 MBq, iv after 6 hrs by gamma counting method
Format: ADME, organism-based
Conditions: in vivo
Method in brief: as §1

Drug uptake [% ID/g]	Structure (SMILES)
1	O=C(c1ccc2c(n1)NCCC2)N1CCN(Cc2ccc([123I])cc2)CC1

Test system: Spleen
Test: Biodistribution in spleen of C57BL/6J mouse bearing mouse B16F0 cells at 0.37 to 1.85 MBq, iv after 48 hrs by gamma counting method
Format: ADME, organism-based
Conditions: in vivo
Method in brief: as §1

Drug uptake [% ID/g]	Structure (SMILES)
0.05	O=C(c1ccc2c(n1)NCCC2)N1CCN(Cc2ccc([123I])cc2)CC1

Test system: Liver
Test: Biodistribution in liver of C57BL/6J mouse bearing mouse B16F0 cells at 0.37 to 1.85 MBq, iv after 3 hrs by gamma counting method
Format: ADME, organism-based
Conditions: in vivo
Method in brief: as §1

Drug uptake [% ID/g]	Structure (SMILES)
13.2	O=C(c1ccc2c(n1)NCCC2)N1CCN(Cc2ccc([123I])cc2)CC1

Test system: Mus musculus
Test: Biodistribution in large gastrointestinal tract of C57BL/6J mouse bearing mouse B16F0 cells at 0.37 to 1.85 MBq, iv after 6 hrs by gamma counting method
Format: ADME, organism-based
Conditions: in vivo
Method in brief: as §1

Drug uptake [% ID/g]	Structure (SMILES)
87.1	O=C(c1ccc2c(n1)NCCC2)N1CCN(Cc2ccc([123I])cc2)CC1

Test system: Mus musculus
Test: Whole body clearance in C57BL/6J mouse bearing mouse B16F0 cells at 0.37 to 1.85 MBq, iv after 16 hrs by gamma counting method
Format: ADME, organism-based
Conditions: in vivo

CL [%]	Structure (SMILES)
> 98	O=C(c1ccc2c(n1)NCCC2)N1CCN(Cc2ccc([123I])cc2)CC1

Test system: Mus musculus
Test: Biodistribution in large gastrointestinal tract of C57BL/6J mouse bearing mouse B16F0 cells at 0.37 to 1.85 MBq, iv after 16 hrs by gamma counting method
Format: ADME, organism-based, Large intestine
Conditions: in vivo
Method in brief: as §1

Drug uptake [% ID/g]	Structure (SMILES)
2.3	O=C(c1ccc2c(n1)NCCC2)N1CCN(Cc2ccc([123I])cc2)CC1

Test system: Mus musculus
Test: Biodistribution in tumor of C57BL/6J mouse bearing mouse B16F0 cells at 0.37 to 1.85 MBq, iv after 6 hrs by gamma counting method
Format: ADME, organism-based
Conditions: in vivo
Method in brief: as §1

Drug uptake [% ID/g]	Structure (SMILES)
32.5	O=C(c1ccc2c(n1)NCCC2)N1CCN(Cc2ccc([123I])cc2)CC1

Test system: not listed separately
Test: Ratio of AUC in tumor to eyes of C57BL/6J mouse bearing mouse B16F0 cells at 0.37 to 1.85 MBq, iv by gamma counting method
Format: ADME, organism-based
Conditions: in vivo
Method in brief: as §2

Ratio	Structure (SMILES)
0.52	O=C(c1ccc2c(n1)NCCC2)N1CCN(Cc2ccc([123I])cc2)CC1

Test system: Mus musculus
Test: Biodistribution in large gastrointestinal tract of C57BL/6J mouse bearing mouse B16F0 cells at 0.37 to 1.85 MBq, iv after 1 hr by gamma counting method
Format: ADME, organism-based, Large intestine
Conditions: in vivo
Method in brief: as §1

Drug uptake [% ID/g]	Structure (SMILES)
7.9	O=C(c1ccc2c(n1)NCCC2)N1CCN(Cc2ccc([123I])cc2)CC1

Test system: Spleen
Test: Biodistribution in spleen of C57BL/6J mouse bearing mouse B16F0 cells at 0.37 to 1.85 MBq, iv after 3 hrs by gamma counting method
Format: ADME, organism-based
Conditions: in vivo
Method in brief: as §1

Drug uptake [% ID/g]	Structure (SMILES)
2	O=C(c1ccc2c(n1)NCCC2)N1CCN(Cc2ccc([123I])cc2)CC1

Test system: Liver
Test: Biodistribution in liver of C57BL/6J mouse bearing mouse B16F0 cells at 0.37 to 1.85 MBq, iv after 1 hr by gamma counting method
Format: ADME, organism-based
Conditions: in vivo
Method in brief: as §1

Drug uptake [% ID/g]	Structure (SMILES)
19.5	O=C(c1ccc2c(n1)NCCC2)N1CCN(Cc2ccc([123I])cc2)CC1

Test system: not listed separately
Test: Stability in urine of C57BL/6J mouse bearing mouse B16F0 cells assessed as drug degradation at 0.37 to 1.85 MBq, iv after 24 hrs by radio-HPLC and radio-TLC method
Format: ADME, organism-based
Conditions: in vivo, in the assay text read “20 MBq” for “0.37 to 1.85 MBq”
Method in brief: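 Tumor-bearing C57BL/6J mice were sampled 3 and 24 h after i.v. tracer. Tissue was sonicated in CH3CN/water (3:2) with cold iodo standard and KI, then centrifuged. Urine was diluted and spiked; plasma was spiked, with CH3CN precipitation for TLC. Intact fraction came from silica radio-TLC (spot matching standard Rf) and radio-HPLC with precolumn/C18 column switching.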

Stability	Structure (SMILES)
Unstable	O=C(c1ccc2c(n1)NCCC2)N1CCN(Cc2ccc([123I])cc2)CC1
